Test results: ChEMBL document CHEMBL1142136, “Contribution of target gene mutations and efflux to decreased susceptibility of Salmonella enterica serovar typhimurium to fluoroquinolones and other antimicrobials” (2007)
≈ marks a conversion by molar mass, not a printed value.

Key:
Type in all cases: functional, Salmonella enterica subsp. enterica serovar Typhimurium
Salmonella typhimurium [1] = experiment: Antimicrobial activity against Salmonella enterica serovar Typhimurium CS3 tolC::Kan with GyrA S83F, D87N, parC S80I mutation
Method in brief: (§1)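 MICs measured by broth microdilution on the Sensititre automated system and interpreted by CLSI broth microdilution standards. Ciprofloxacin was also tested by agar dilution, widening the range to 0.0075–128 μg/ml. Quality control strains were E. coli ATCC 25922 and 35218, E. faecalis ATCC 29212, S. aureus ATCC 29213 and P. aeruginosa ATCC 27853.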

Salmonella typhimurium [2] = experiment: Antimicrobial activity against Salmonella enterica serovar Typhimurium S21-4 tolC::Kan with GyrA S83F, ParC S80I mutation; method in brief: as §1
Salmonella typhimurium [3] = experiment: Antimicrobial activity against Salmonella enterica serovar Typhimurium S21-1 GyrA S83F mutant; method in brief: as §1
Salmonella typhimurium [4] = experiment: Antimicrobial activity against Salmonella enterica serovar Typhimurium S21 gyrA+; method in brief: as §1
Salmonella typhimurium [5] = experiment: Antimicrobial activity against Salmonella enterica serovar Typhimurium S21-4 gyrA+ with ParC S80I mutation; method in brief: as §1
Salmonella typhimurium [6] = experiment: Antimicrobial activity against Salmonella enterica serovar Typhimurium CHS18 gyrA+ with GyrA S38F mutation; method in brief: as §1
Salmonella typhimurium [7] = experiment: Antimicrobial activity against Salmonella enterica serovar Typhimurium CS3 gyrA+ with GyrA S83F, D87N, ParC S80I mutation; method in brief: as §1
Salmonella typhimurium [8] = experiment: Antimicrobial activity against Salmonella enterica serovar Typhimurium S21-2 with GyrA S83F, ParC S80I mutation; method in brief: as §1
Salmonella typhimurium [9] = experiment: Antimicrobial activity against Salmonella enterica serovar Typhimurium CHS38 acrAB::Kan with GyrA D87G mutation; method in brief: as §1
Salmonella typhimurium [10] = experiment: Antimicrobial activity against Salmonella enterica serovar Typhimurium S21-2 tolC::Kan with GyrA S83F, ParC S80I mutation; method in brief: as §1
Salmonella typhimurium [11] = experiment: Antimicrobial activity against Salmonella enterica serovar Typhimurium S21-2 gyrA+ with ParC S80I mutation; method in brief: as §1
Salmonella typhimurium [12] = experiment: Antimicrobial activity against Salmonella enterica serovar Typhimurium S21-1 gyrA+; method in brief: as §1
Salmonella typhimurium [13] = experiment: Antimicrobial activity against Salmonella enterica serovar Typhimurium S21-3 acrAB::Kan with GyrA S83F, ParC S80I mutation; method in brief: as §1
Salmonella typhimurium [14] = experiment: Antimicrobial activity against Salmonella enterica serovar Typhimurium S21-4 with GyrA S83F, ParC S80I mutation; method in brief: as §1
Salmonella typhimurium [15] = experiment: Antimicrobial activity against Salmonella enterica serovar Typhimurium CHS38 with GyrA D87G mutation; method in brief: as §1
Salmonella typhimurium [16] = experiment: Antimicrobial activity against Salmonella enterica serovar Typhimurium CHS18 tolC::Kan with GyrA S38F mutation; method in brief: as §1
Salmonella typhimurium [17] = experiment: Antimicrobial activity against Salmonella enterica serovar Typhimurium CHS14 gyrA+ with GyrA D87G mutation; method in brief: as §1
Salmonella typhimurium [18] = experiment: Antimicrobial activity against Salmonella enterica serovar Typhimurium S21; method in brief: as §1
Salmonella typhimurium [19] = experiment: Antimicrobial activity against Salmonella enterica serovar Typhimurium CHS18 acrAB::Kan with GyrA S38F mutation; method in brief: as §1
Salmonella typhimurium [20] = experiment: Antimicrobial activity against Salmonella enterica serovar Typhimurium CHS18 with GyrA S38F mutation; method in brief: as §1
Salmonella typhimurium [21] = experiment: Antimicrobial activity against Salmonella enterica serovar Typhimurium GyrA S21-1 acrAB::Kan with GyrA S83F mutation; method in brief: as §1
Salmonella typhimurium [22] = experiment: Antimicrobial activity against Salmonella enterica serovar Typhimurium S21-4 acrAB::Kan with GyrA S83F, ParC S80I mutation; method in brief: as §1
Salmonella typhimurium [23] = experiment: Antimicrobial activity against Salmonella enterica serovar Typhimurium CHS14 acrAB::Kan with GyrA D87G mutation; method in brief: as §1
Salmonella typhimurium [24] = experiment: Antimicrobial activity against Salmonella enterica serovar Typhimurium CHS38 gyrA+ with GyrA D87G mutation; method in brief: as §1
Salmonella typhimurium [25] = experiment: Antimicrobial activity against Salmonella enterica serovar Typhimurium S21 acrAB::Kan
Method in brief: (§2)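 MICs by automated broth microdilution panels, interpreted to CLSI broth microdilution standards. Ciprofloxacin additionally tested by agar dilution across 0.0075 to 128 μg/ml. Quality control strains: E. coli ATCC 25922 and 35218, Enterococcus faecalis ATCC 29212, S. aureus ATCC 29213, P. aeruginosa ATCC 27853. Test strains are kanamycin-marked deletion mutants of ground-beef isolate S21.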

Salmonella typhimurium [26] = experiment: Antimicrobial activity against Salmonella enterica serovar Typhimurium S21-3 tolC::Kan with GyrA S83F, ParC S80I mutation; method in brief: as §1
Salmonella typhimurium [27] = experiment: Antimicrobial activity against Salmonella enterica serovar Typhimurium CS1 tolC::Kan with GyrA S83F, D87N, ParC S80I mutation; method in brief: as §1
Salmonella typhimurium [28] = experiment: Antimicrobial activity against Salmonella enterica serovar Typhimurium CS1 acrAB::Kan with GyrA S83F, D87N, ParC S80I mutation; method in brief: as §1
Salmonella typhimurium [29] = experiment: Antimicrobial activity against Salmonella enterica serovar Typhimurium CS1 with GyrA S83F, D87N, ParC S80I mutation; method in brief: as §1
Salmonella typhimurium [30] = experiment: Antimicrobial activity against Salmonella enterica serovar Typhimurium S21-3 with GyrA S83F, ParC S80I mutation; method in brief: as §1
Salmonella typhimurium [31] = experiment: Antimicrobial activity against Salmonella enterica serovar Typhimurium CS1 gyrA+ with GyrA S83F, D87N, ParC S80I mutation; method in brief: as §1
Salmonella typhimurium [32] = experiment: Antimicrobial activity against Salmonella enterica serovar Typhimurium S21-2 acrAB::Kan with GyrA S83F, ParC S80I mutation; method in brief: as §1
Salmonella typhimurium [33] = experiment: Antimicrobial activity against Salmonella enterica serovar Typhimurium CHS14 with GyrA D87G mutation; method in brief: as §1
Salmonella typhimurium [34] = experiment: Antimicrobial activity against Salmonella enterica serovar Typhimurium CHS14 tolC::Kan with GyrA D87G mutant; method in brief: as §1
Salmonella typhimurium [35] = experiment: Antimicrobial activity against Salmonella enterica serovar Typhimurium S21-3 gyrA+ with ParC S80I mutation; method in brief: as §1
Salmonella typhimurium [36] = experiment: Antimicrobial activity against Salmonella enterica serovar Typhimurium CS9 with GyrA S83F, D87N, ParC S80I mutation; method in brief: as §1
Salmonella typhimurium [37] = experiment: Antimicrobial activity against Salmonella enterica serovar Typhimurium CHS38 tolC::Kan with GyrA D87G mutation; method in brief: as §1
Salmonella typhimurium [38] = experiment: Antimicrobial activity against Salmonella enterica serovar Typhimurium CS9 gyrA+ with GyrA S83F, D87N, ParC S80I mutation; method in brief: as §1
Salmonella typhimurium [39] = experiment: Antimicrobial activity against Salmonella enterica serovar Typhimurium CS9 tolC::Kan with GyrA S83F, D87N, ParC S80I mutation; method in brief: as §1
Salmonella typhimurium [40] = experiment: Antimicrobial activity against Salmonella enterica serovar Typhimurium CS3 acrAB::Kan with GyrA S83F, D87N, ParC S80I mutation; method in brief: as §1
Salmonella typhimurium [41] = experiment: Antimicrobial activity against Salmonella enterica serovar Typhimurium S21 tolC::Kan; method in brief: as §2
Salmonella typhimurium [42] = experiment: Antimicrobial activity against Salmonella enterica serovar Typhimurium CS3 with GyrA S83F, D87N, ParC S80I mutation; method in brief: as §1
Salmonella typhimurium [43] = experiment: Antimicrobial activity against Salmonella enterica serovar Typhimurium S21-1 tolC::Kan with GyrA S83F mutation; method in brief: as §1
Salmonella typhimurium [44] = experiment: Antimicrobial activity against Salmonella enterica serovar Typhimurium CS9 acrAB::Kan with GyrA S83F, D87N, ParC S80I mutation; method in brief: as §1

COc1c(N2CCNC(C)C2)c(F)cc2c(=O)c(C(=O)O)cn(C3CC3)c12 (centres undefined) [GATIFLOXACIN]
MIC (Salmonella typhimurium [1]): 0.5 µg/mL (≈ 1.33 µM)
MIC (Salmonella typhimurium [2]): 0.06 µg/mL (≈ 0.16 µM)
MIC (Salmonella typhimurium [3]): 0.5 µg/mL (≈ 1.33 µM)
MIC (Salmonella typhimurium [4]): 0.03 µg/mL (≈ 0.0799 µM)
MIC (Salmonella typhimurium [5]): 2 µg/mL (≈ 5.33 µM)
MIC (Salmonella typhimurium [6]): 0.06 µg/mL (≈ 0.16 µM)
MIC (Salmonella typhimurium [7]): 0.06 µg/mL (≈ 0.16 µM)
MIC (Salmonella typhimurium [8]): 1 µg/mL (≈ 2.66 µM)
MIC (Salmonella typhimurium [9]): < 0.015 µg/mL
MIC (Salmonella typhimurium [10]): 0.06 µg/mL (≈ 0.16 µM)
MIC (Salmonella typhimurium [11]): 0.25 µg/mL (≈ 0.666 µM)
MIC (Salmonella typhimurium [12]): 0.03 µg/mL (≈ 0.0799 µM)
MIC (Salmonella typhimurium [13]): 0.06 µg/mL (≈ 0.16 µM)
MIC (Salmonella typhimurium [14]): 16 µg/mL (≈ 42.6 µM)
MIC (Salmonella typhimurium [15]): 0.12 µg/mL (≈ 0.32 µM)
MIC (Salmonella typhimurium [16]): 0.03 µg/mL (≈ 0.0799 µM)
MIC (Salmonella typhimurium [17]): 0.03 µg/mL (≈ 0.0799 µM)
MIC (Salmonella typhimurium [18]): 0.03 µg/mL (≈ 0.0799 µM)
MIC (Salmonella typhimurium [19]): 0.12 µg/mL (≈ 0.32 µM)
MIC (Salmonella typhimurium [20]): 0.25 µg/mL (≈ 0.666 µM)
MIC (Salmonella typhimurium [21]): 0.03 µg/mL (≈ 0.0799 µM)
MIC (Salmonella typhimurium [22]): 0.06 µg/mL (≈ 0.16 µM)
MIC (Salmonella typhimurium [23]): < 0.015 µg/mL
MIC (Salmonella typhimurium [24]): < 0.015 µg/mL
MIC (Salmonella typhimurium [25]): < 0.015 µg/mL
MIC (Salmonella typhimurium [26]): 0.06 µg/mL (≈ 0.16 µM)
MIC (Salmonella typhimurium [27]): 0.5 µg/mL (≈ 1.33 µM)
MIC (Salmonella typhimurium [28]): 0.5 µg/mL (≈ 1.33 µM)
MIC (Salmonella typhimurium [29]): 4 µg/mL (≈ 10.7 µM)
MIC (Salmonella typhimurium [30]): 8 µg/mL (≈ 21.3 µM)
MIC (Salmonella typhimurium [31]): 0.06 µg/mL (≈ 0.16 µM)
MIC (Salmonella typhimurium [32]): 0.06 µg/mL (≈ 0.16 µM)
MIC (Salmonella typhimurium [33]): 0.25 µg/mL (≈ 0.666 µM)
MIC (Salmonella typhimurium [34]): < 0.015 µg/mL
MIC (Salmonella typhimurium [35]): 1 µg/mL (≈ 2.66 µM)
MIC (Salmonella typhimurium [36]): 4 µg/mL (≈ 10.7 µM)
MIC (Salmonella typhimurium [37]): < 0.015 µg/mL
MIC (Salmonella typhimurium [38]): 0.06 µg/mL (≈ 0.16 µM)
MIC (Salmonella typhimurium [39]): 0.5 µg/mL (≈ 1.33 µM)
MIC (Salmonella typhimurium [40]): 0.5 µg/mL (≈ 1.33 µM)
MIC (Salmonella typhimurium [41]): < 0.015 µg/mL
MIC (Salmonella typhimurium [42]): 4 µg/mL (≈ 10.7 µM)
MIC (Salmonella typhimurium [43]): 0.03 µg/mL (≈ 0.0799 µM)
MIC (Salmonella typhimurium [44]): 0.5 µg/mL (≈ 1.33 µM)
